Assay outcomes (PubChem)
An excerpt weighted towards active compounds, which were near 1.8% of everything screened.
beta cell repl: induces beta-cell replication in MIN6 cells; MIN6 cells proliferation, ATPlite luminescence, 48 h; cells starved in 0.2% serum; 100% = growth in 10% serum; proliferation, % at 10 µM; 330,000 compounds, 0.29% hits; AID 2380;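 active = compounds whose signal lies at least 3.5 SD above the mean of all wells on their plate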
SKN-1 block: blocks SKN-1 activity in C. elegans; C. elegans VP596 Pgst-4::GFP/RFP ratio, acrylamide-induced, 24 h; inhibition, % at 21.8 µM; 360,000 compounds, 0.49% hits; AID 624304;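 active = interference check ratio from 0.5 to 1.5 plus GFP to RFP signal ratio inhibition reaching or exceeding a fixed threshold, cut at about 30% in these data, passing the limit was not always enough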
MT1-MMP act inh: MT1-MMP (human) activation inhibition; AID 651647; 360,000 compounds, 0.061% hits; GFP/RFP ratio change, % at 20 µM; P50281; HT1080 RFP-PRO-GFP cells, GFP/RFP ratio fluorescence, overnight; percent of plate control window, DMSO zero;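 active = GFP/RFP ratio change of at least 30% with cell ATP level not reduced by more than half and red fluorescence within 50% of control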
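Assay system – RFP-PRO-GFP reporter HT1080 cells · Compound dosing – single dose of 20 µM compound, 1% DMSO final · Incubation – overnight compound exposure at 37 °C · Measure – GFP/RFP fluorescence ratio · Benchmarks – DMSO wells and RFP-L50D-GFP cells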
MsrA inh: inhibits bovine methionine sulfoxide reductase A | purified bovine MsrA, absorbance read-out | AID 651718 | inhibition, % at 15.5 µM | 360,000 compounds, 0.75% hits; in the data active = inhibition above about 4.5%
DAGLB inh: blocks human DAGLB lipase activity; Q8NCG7; inhibition, % at 5.17 µM; AID 504411; 340,000 compounds, 0.059% hits; HEK293T DAGLB membrane lysate, EnzChek fluorogenic substrate; in the data active = inhibition above about 34%
Target sequence (Q8NCG7 whole entry, looked up): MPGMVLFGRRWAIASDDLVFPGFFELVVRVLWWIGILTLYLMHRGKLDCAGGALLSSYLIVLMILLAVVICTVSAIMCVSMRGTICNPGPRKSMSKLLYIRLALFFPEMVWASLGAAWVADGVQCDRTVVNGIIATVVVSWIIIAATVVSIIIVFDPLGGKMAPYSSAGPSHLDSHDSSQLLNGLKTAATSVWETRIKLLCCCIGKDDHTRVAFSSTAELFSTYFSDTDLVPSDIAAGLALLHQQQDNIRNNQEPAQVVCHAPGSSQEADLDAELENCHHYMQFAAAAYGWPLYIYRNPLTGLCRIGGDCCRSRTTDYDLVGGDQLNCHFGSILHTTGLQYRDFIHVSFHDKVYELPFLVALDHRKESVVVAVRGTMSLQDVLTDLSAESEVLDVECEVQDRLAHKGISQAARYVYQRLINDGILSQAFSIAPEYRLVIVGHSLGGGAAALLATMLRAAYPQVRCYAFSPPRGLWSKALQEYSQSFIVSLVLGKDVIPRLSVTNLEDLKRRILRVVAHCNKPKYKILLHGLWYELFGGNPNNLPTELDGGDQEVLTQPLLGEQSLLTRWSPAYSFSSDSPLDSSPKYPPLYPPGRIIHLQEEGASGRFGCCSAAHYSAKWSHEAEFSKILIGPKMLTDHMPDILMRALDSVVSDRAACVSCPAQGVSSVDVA
MsrA act: activators of bovine methionine sulfoxide reductase A; activation, % at 10.6 µM; purified bovine MsrA, absorbance read-out; 360,000 compounds, 0.3% hits; in the data active = activation above about 7.5%
Hits are given with their value; i = inactive; nt = no result shown.

SMILES	beta cell repl	SKN-1 block	MT1-MMP act inh	MsrA inh	DAGLB inh	MsrA act
Cc1cc(N(C)C)ccc1N=Nc1ccc(N)cc1	i	97	i	i	i	i
COCC(=O)N(C)[C@H]1C[C@H]2c3[nH]c4c(-c5ccccc5)cccc4c3CCN2C(=O)[C@H]1[C@H](C)O	nt	nt	nt	i	nt	nt
N#C[C@H](N)[C@H]1O[C@@H](n2ccc(=O)[nH]c2=O)[C@H](O)[C@@H]1O	nt	nt	nt	i	nt	nt
O=C(O)[C@H](Cc1ccccc1)NC(=O)[C@H]1O[C@@H](n2ccc(=O)[nH]c2=O)[C@H](O)[C@@H]1O	nt	nt	nt	i	nt	nt
c1ccc(Cn2cc(CCOCc3ccccn3)c3ccccc32)cc1	nt	nt	nt	i	nt	nt
C=CCNC(=O)c1cc2c(=O)n3ccccc3nc2s1	i	41	i	i	i	i
Cn1c(-c2ccccn2)[n+](C)c2ccccc21	i	i	i	i	i	i
COc1cccc(-c2noc(-c3cccs3)n2)c1	i	91	i	i	i	i
Cc1cc(=O)c2ccccc2n1CC(=O)NCc1ccccc1	i	i	i	i	i	i
CC(C)(C)n1nc2c(c1NC(=O)COc1ccc(Cl)cc1)CS(=O)(=O)C2	i	i	i	i	i	i
CC(C)(C)OC(=O)N1O[C@H]2C=C[C@@H]1C2	nt	nt	nt	i	nt	nt
Cc1c(C)n(C)c2ccc(C(=O)NCCN3CCOCC3)cc12	i	50	i	i	i	i
COc1cc2nc(C3CC3)n(NC(=O)c3ccc(Cl)cc3)c(=O)c2cc1OC	i	36.9	i	i	i	i
O=C(CSCc1ccc(Br)cc1)N=Nc1c(O)[nH]c2ccccc12	8.7	i	i	i	i	i
CC(C)CSC1=NSC2=NC(=O)/C(=C\c3cccs3)C(=N)N12	i	i	i	i	i	i
CC(NC(=O)c1cc(COc2ccccc2)on1)c1nccs1 (stereo not drawn)	i	35.5	i	i	i	i
CCCOc1ccc(/C(O)=C2/C(=O)C(=O)N(c3cc(C)on3)C2c2ccc(C(=O)OC)cc2)cc1 (stereo not drawn)	i	40	i	i	i	i
COc1ccc(N2CCN(C(=O)c3cc4c(-c5cccc(OC)c5)nn(C)c4s3)CC2)cc1	i	35.2	i	i	i	i
CC(C(=O)N1CCN(C)CC1)N1C(=O)c2ccccc2C1=O (stereo not drawn)	i	36	i	i	i	i
O=c1cc(-c2ccc(O)c(O)c2)oc2cc(O[C@@H]3O[C@H](CO)[C@@H](O)[C@H](O)[C@H]3O)cc(O)c12	i	i	i	nt	i	i
CNc1ccccc1C(C)(C)c1cc(C)[nH]n1	i	i	i	i	i	i
Nc1nc2c(ncn2[C@@H]2O[C@H](C(=O)N[C@H](Cc3ccccc3)C(=O)NCc3ccccc3)[C@@H](O)[C@H]2O)c(=O)[nH]1	nt	nt	nt	i	nt	nt
CC(NS(=O)(=O)c1ccc(OCC(=O)N2CCOCC2)c(Cl)c1)c1ccccc1 (stereo not drawn)	i	38	i	i	i	i
Cc1ccc[n+](CC(=O)/C=C2\N(C)c3ccccc3C2(C)C)c1	i	i	i	i	i	i
Cc1[nH]c2ccccc2c1CCNC(=O)c1ccc2nccnc2c1	i	i	i	i	i	i
SMILES	beta cell repl	SKN-1 block	MT1-MMP act inh	MsrA inh	DAGLB inh	MsrA act
Cc1cnc(NC(=O)CC(C)c2ccccc2)s1 (stereo not drawn)	i	35	i	i	i	i
Cc1ccc(CNC(=O)c2ccc(S(=O)(=O)N3CCCCC3)cc2)cc1	i	i	i	i	i	i
CC(/C=C/c1ccc(C)o1)=C\C(=O)O	i	i	i	i	i	20
CCN1/C(=C(\O)c2ccccc2)C(=O)c2ccccc2S1(=O)=O	i	44	i	4.8	i	i
O=C1CN(C(=O)c2ccc(Br)o2)C(c2ccccc2)c2cc(Br)ccc2N1 (stereo not drawn)	i	59	i	i	i	i
O=C(O)Cn1c(=O)c2c3c(sc2n(Cc2ccccc2F)c1=O)CCCC3	i	i	i	i	i	i
COc1ccc(-n2c(C)nn(C)c2=O)cc1	i	i	i	i	i	i
O=C(O)c1cnc2ccccc2n1	i	37	i	i	i	i
CC(c1ccccc1)N(NC(=O)C(O)(c1ccccc1)c1ccccc1)C(=O)c1ccccc1 (stereo not drawn)	0.0	i	i	i	i	i
Fc1ccc(-c2nc3ccc(Cl)cn3c2Cc2ccsc2)cc1	nt	40	i	i	nt	i
COC(=O)C1=C(C)N(Cc2ccc(F)cc2)C(=S)NC1c1ccccc1 (stereo not drawn)	nt	nt	nt	i	nt	nt
Cn1nccc1-c1ccc(C(=O)Nc2cccc(NS(C)(=O)=O)c2)c2occc12	nt	37	i	i	nt	i
Cc1nc2ccccc2c2c(N)cccc12	nt	i	i	i	i	i
Cc1ccc(C(=O)Nc2nc3ccc(S(C)(=O)=O)cc3s2)cc1C	i	i	i	i	i	i
Cc1cc(C)n2c(SCc3c(C)noc3C)nnc2n1	i	32.8	i	i	i	i
CC1CCCN(c2ccc([N+](=O)[O-])s2)C1 (stereo not drawn)	nt	i	i	i	i	i
CC(C)OCCCn1c(=S)[nH]c2cc3c(cc2c1=O)OCO3	i	39	i	i	i	i
Cc1nn(-c2ccc(F)cc2)c2sc(C(=O)N3CCCCCC3)cc12	i	48	i	i	i	i
CC(=O)Nc1ccc(/C=C(\C#N)C(=O)NC2CCCCC2)cc1	i	i	i	4.6	i	i
O=S1(=O)N[C@@H](Cc2ccccc2)COc2cc(NCCCN3CCOCC3)ccc21	nt	nt	nt	i	nt	nt
Cc1ccc(NC(=S)NCCCN2CCOCC2)cc1C	i	i	i	i	i	i
FC(F)(F)c1ccc(N/N=C/c2cccnc2)nc1	i	i	i	i	i	i
C=CCCC1CN(CC=C)S(=O)(=O)c2c(F)cccc2O1 (stereo not drawn)	nt	nt	nt	i	nt	nt
Cc1cc(C)cc(-c2nc(-c3ccncc3)no2)c1	i	i	i	i	i	i
O=C(N=C1N=C2C=CC(Br)=CN2Cc2ccccc21)c1ccc([N+](=O)[O-])cc1[N+](=O)[O-]	i	60	i	i	i	i
SMILES	beta cell repl	SKN-1 block	MT1-MMP act inh	MsrA inh	DAGLB inh	MsrA act
COCc1cc(C)nc(OCC(=O)N/N=C/c2ccc(O)cc2O)c1C#N	i	i	i	4.5	i	i
COC(=O)C12OCC34C(CC5C(C)=C(O)C(=O)CC5(C)C3C(O)C1O)OC(=O)C(OC(=O)C=C(C)C)C24 (stereo not drawn)	nt	41	i	i	i	i
COc1ccc2cc(N3CCCC3=O)ccc2c1	nt	41	i	i	i	i
Brc1cccc(-c2nc3ccc(Br)cn3c2Cc2ccsc2)c1	nt	47	i	i	nt	i
CCOC(=O)CN(C(=O)CNC(=O)c1cccs1)C(C(=O)NC1CCCCC1)c1cccs1 (stereo not drawn)	i	46	i	i	i	i
COc1ccc(Br)cc1CNc1ccc2[nH]c(=O)[nH]c2c1	i	i	i	i	i	i
